Screening data from PubChem.
Sampled rows, rich in hits. Any-hit rate of the full collection: about 2.3%.
MT stabilize HCS – microtubule stabilizers in HeLa cells, primary screen, imaging, high-content imaging | HeLa tubulin immunostaining HCS, 24 h; share of cells brighter than vehicle mean+2SD | % tubulin-high responders, % at 10 µM | 200,000 tested, 0.83% active | AID 2205, 2009;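 active = plate Z-score above 3 for both tubulin-high and condensed-nucleus cell shares, with cell loss under 80%, at 10 µM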;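 also: anti alpha tubulin signal scored within the nucleus-defined area of each cell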
Dynein transport – inhibitors of GR-EGFP nuclear translocation, primary screen, dynein cargo transport inhibitor project, imaging, high-content, 3617.4 mouse cells; z-score, hits read low; 220,000 tested, 0.47% active; AID 1381, 2008; test concentration mostly 20 µM; stimulated with dexamethasone, 1 µM; stronger effect = lower value;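 active = plate z-score of nuclear minus cytoplasmic receptor signal below a set negative limit, without overly bright fluorescence or cell loss, cut at about -3.5 in these data, passing the limit was not always enough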;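 also: z-score of nuclear minus cytoplasmic ring GR-EGFP intensity difference per well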
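Medium: Induction medium lacking tetracycline, stripped serum | Probe or stimulus: 1.0 µM final dexamethasone stimulus | Schedule: 48 h induction, then 1 h compound, then 30 min agonist, 37 °C | Signal: Automated 10x imaging of fixed Hoechst-stained cells | Evaluation: Per-cell GR-EGFP intensity, nucleus versus surrounding cytoplasmic ring, well-averaged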
bCat nuc transl – modulators of beta-catenin nuclear translocation, primary screen, imaging, HeLa cells, immunofluorescence, high-content; nuclear translocation activity, % at 5 µM; AID 1665, 2009; 190,000 tested, 0.3% active;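 active = nuclear translocation activity above 50% at 5 µM, with a well cell count of 50 or more; inconclusive = wells under 50 cells across six images, flagged as toxic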;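 also: per-cell ratio of nuclear to cytoplasmic median beta-catenin stain intensity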
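Test system: human HeLa cell line; Doses: 5 µM primary, 0.02–20 µM confirmation; Incubation: 24 h compound exposure, 37°C; Detection: beta-catenin immunofluorescence imaging with DAPI; Read-out: beta-catenin nuclear/cytoplasmic ratio, % activation.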
Insulin prom up – insulin promoter activators in MIN6 cells, imaging, high-content screening, mouse beta cells | AID 1625, 2009 | MIN6 insulin promoter-GFP reporter; stronger effect = higher value | 190,000 tested, 0.3% active | z-score at 5 µM;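 active = z-score above 3 at 5 µM with at least 500 cells counted in the well; inconclusive = wells under 500 cells, flagged as cytotoxic or low count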
Autophagy HCS – autophagy modulators in MEF cells, primary screen, imaging, high-content, MEF GFP-LC3; MEF GFP-LC3 puncta imaging; test concentration mostly 10 µM; calls only at 10 µM (by protocol); 190,000 tested, 0.98% active;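 active = percentage of spot-positive cells more than 3 SD above its plate mean, without a fluorescence outlier flag or 80% toxicity; inconclusive = no clear call, values can overlap the other calls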
Each line names hits and unclear results; the compound was inactive in the other large screens.

CC1CCN(CCCNC(=O)c2ccc3c(=O)n(Cc4ccc(Cl)cc4)c(=S)[nH]c3c2)CC1	Autophagy HCS active
Cc1ccc(Nc2cc(C)nc(NCc3ccccc3)n2)cc1	MT stabilize HCS 30.1
O=C(Nc1ccc(S(=O)(=O)N2CCCC2)cc1)c1ccc2c(=O)n3c(nc2c1)CCCCC3	none
CC1=Nc2ccccc2N=C(NC(=O)CN2CCN(c3ccc(F)cc3)CC2)C1c1ccccc1 (centres undefined)	none (no result: MT stabilize HCS, Autophagy HCS)
COc1ccc(Nc2nnc(SCc3cn4c(C)cccc4n3)s2)cc1	MT stabilize HCS 19 (no result: Insulin prom up)
CSc1nc2ccccc2cc1/C=C(\C#N)c1cccc(Cl)c1	MT stabilize HCS 34.3, Autophagy HCS active
C/C(=N\S(=O)(=O)c1ccc(C)cc1)N1CCN(S(=O)(=O)c2ccccc2)C1	Insulin prom up 3.52
Cc1cccc2nc(CSc3nnc(N)s3)cn12	none
O=C(Cn1cnc2sc(-c3ccccc3)cc2c1=O)NCCc1ccccc1	none (no result: bCat nuc transl)
CCNC(=O)CON=C1c2ccccc2-c2ccccc21	Autophagy HCS active
S=C1NCCc2ccc(Cl)cc2C1c1ccccc1Cl (centres undefined)	none
CCc1cc(C(=O)OC)c(NC(=O)CC2Nc3cc(C)c(C)cc3NC2=O)s1 (centres undefined)	Autophagy HCS active
O=C(CSc1nc(-c2ccccc2)c(-c2ccccc2)[nH]1)NCCN1C(=O)CSC1=O	MT stabilize HCS 18.9
O=C(CN1CCN(S(=O)(=O)c2ccc(Br)cc2)CC1)N/N=C/c1ccc(Cl)c([N+](=O)[O-])c1	MT stabilize HCS 12.7
O=C1OCC2=C1C(c1ccc(F)cc1)c1cc3c(cc1N2)OCCO3 (centres undefined)	bCat nuc transl 77.9
N/C(=N\c1nc(CSc2ccccn2)cc(=O)[nH]1)Nc1ccc(Cl)cc1Cl	none (no result: MT stabilize HCS, Autophagy HCS)
Cc1[nH]c(C(=O)N/N=C/c2ccc(C(=O)O)cc2)c(C)c1C(=O)N/N=C/c1ccc(C(=O)O)cc1	none
CC(C)C(=O)N1CCN(c2ccc(NC(=O)c3ccc([N+](=O)[O-])o3)cc2)CC1	Autophagy HCS active
CC(=O)N1CCCN(Cc2cn(-c3cc(C)ccc3C)nc2-c2ccccc2)CC1	none
Cc1ccc(S(=O)(=O)N2CCN(S(=O)(=O)c3ccccc3)C2)cc1	none (no result: bCat nuc transl)
CCOCCCNS(=O)(=O)c1ccc(NC(=O)C2CC(=O)N(c3ccc(C)cc3)C2)cc1 (centres undefined)	none
O=Cc1ccccc1Oc1ccccc1	none
CN1C(=O)S/C(=C\c2ccc(-n3cncn3)cc2)C1=O	none
O=C(Nc1ccc(N2CCN(C(=O)c3ccccc3)CC2)cc1)c1ccc([N+](=O)[O-])o1	MT stabilize HCS 15 (no result: Insulin prom up)
Nc1c(C(=O)Nc2ccc(S(=O)(=O)N3CCCC3)cc2)sc2nc3ccc(OC(F)(F)F)cc3cc12	Autophagy HCS active
O=C(c1ccc(Br)cc1)c1cc([N+](=O)[O-])ccc1N1CCCCC1	MT stabilize HCS 17.2, bCat nuc transl 62.9
Cc1c(NC(=O)c2cc(-c3ccccc3)on2)c(=O)n(-c2ccccc2)n1C	none (no result: bCat nuc transl)
Cc1ccc(CNc2ccc3c(c2)OCO3)cc1	Autophagy HCS active (no result: Insulin prom up)
CCCN(CCC)CC(C)(C)NS(=O)(=O)c1ccc(Cl)cc1	none (no result: MT stabilize HCS, Autophagy HCS)
O=C(NC1CCN(Cc2ccccc2)CC1)c1ccc(S(=O)(=O)NCc2ccco2)cc1	Autophagy HCS active
Cc1ccc(NC(=O)/C=C/c2ccc(Cl)cc2)nc1	MT stabilize HCS 21
Cc1cc(Cl)ccc1OC(C)C(=O)Nc1ccccc1N1CCOCC1 (centres undefined)	Autophagy HCS active
Cc1cc(C)cc(NC(=O)c2cnn(-c3ccccc3)c2C2CCNCC2)c1	none
COc1cc(-c2cc(-c3ccc(O)cc3)nc(N)c2C#N)ccc1O	none
COC(=O)c1c(NC(=O)CC2Nc3cc(C)c(C)cc3NC2=O)sc(C)c1C (centres undefined)	Insulin prom up 6.44
Cc1ccc(C2CC(=O)NC(SCc3ccccc3)=C2C#N)o1 (centres undefined)	Insulin prom up 3.43
COc1ccc(/C=N/NC(=O)c2cccnc2)cc1Cn1nc([N+](=O)[O-])c(Br)c1C	MT stabilize HCS 27, Autophagy HCS active
Nc1ccccc1NC1=CC(=O)CC(c2ccccc2)C1 (centres undefined)	none (no result: bCat nuc transl)
COc1cc(C2=NOC(C(=O)NCc3ccc(F)cc3)C2)cc(OC)c1OC (centres undefined)	MT stabilize HCS 24.3, bCat nuc transl 73.2, Autophagy HCS active
CNC(CC(=O)c1ccc([N+](=O)[O-])cc1)C(Cl)(Cl)Cl (centres undefined)	Dynein transport -3.54
CCOc1cc(-c2c(C#N)c(N)nc3c2CCc2ccccc2-3)ccc1O	none
N#CCc1nc(CSc2nc3ccccc3s2)cs1	Insulin prom up 4.03 (no result: bCat nuc transl)
Cn1c(=O)[nH]c(=O)c2c1nc(Br)n2CCCSc1nc2ccccc2o1	MT stabilize HCS 25 (no result: bCat nuc transl)
Cc1ccc(NC(=O)c2cccc(OCc3c(C)noc3C)c2)cc1	none (no result: bCat nuc transl)
O=[N+]([O-])c1ccc(N2N=C(c3ccco3)CC2c2ccccc2)cc1 (centres undefined)	none (no result: Insulin prom up)
COc1ccc(OC)c(NC(=O)C(=O)NNC(=O)c2cccs2)c1	none
Cc1cccc(C)c1-n1c(C)cc(/C=N\Nc2ccc([N+](=O)[O-])cn2)c1C	Autophagy HCS active (no result: Insulin prom up)
N#Cc1c(C(F)(F)F)cc(-c2ccco2)nc1SCc1ccccn1	Autophagy HCS active
O=C(Cn1ncc(Cl)c(Cl)c1=O)NCC1CCCCC1	Dynein transport -6.2, Insulin prom up inconclusive
C=CCn1c(C)cc(C(=O)CN2NS(=O)(=O)c3ccccc3C2=O)c1C	MT stabilize HCS 8.6
O=C1c2cccc3c([N+](=O)[O-])ccc(c23)C(=O)N1Cc1cccnc1	none
O=c1[nH]c(/C=C/c2ccccc2OC(F)F)nc2c1cnn2-c1ccccc1	Insulin prom up 3.2
O=C(Cn1cnc2scc(-c3ccccc3)c2c1=O)NCc1ccco1	none
O=C(Nc1nc2ccccc2[nH]1)c1cccs1	none
COCCNC(=S)N(C)C1(c2ccccc2Cl)CCCCC1=O (centres undefined)	none
CCC(=O)Nc1ccc(N2CCCCC2)cc1	none (no result: Insulin prom up)
Cc1ccc(/C=N/NC(=O)CCCOc2ccc(Cl)cc2Cl)cc1	bCat nuc transl 115.1
CCOc1ccccc1C(=O)Nc1nnc(SCC(=O)Nc2cc(C)on2)s1	none
Cc1cc(C2=NNC(=NC3CC3)SC2)c(C)n1Cc1ccco1	none
CCOc1ccc(/C=C/C(O)=C2/C(=O)N(C)C3(C)CC2c2ccccc2O3)cc1OC (centres undefined)	MT stabilize HCS 15
